According to ChEMBL document CHEMBL1148774, “Doxazolidine induction of apoptosis by a topoisomerase II independent mechanism” (J Med Chem, 2007):
pIC50: −log10 of the molar value. Activity calls are given as the source filed them. No cut-off for these calls is given here.

How the values were obtained:
SHP77 = assay: Growth inhibition of human SHP77 cells after 3 hrs by MTT assay; assay type: functional, cell-based; conditions: SHP77, 3 h
Summary of the method: (§1)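 Adherent cells grown in 10% FBS medium (RPMI 1640 or DMEM) were exposed to drug for 3 h. They were then grown until control wells reached ~80% confluence (3–5 days) and quantified by MTT metabolism or crystal violet staining. IC50 was taken from growth inhibition. Each condition was run in hexuplicate, and experiments were done at least twice.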

HL-60 [1] = assay: Induction of apoptosis in HL60 cells assessed as annexin V positive cells; assay type: functional, Homo sapiens
Summary of the method: (§2)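 HL-60 and HL-60/MX2 cells in RPMI 1640/10% FBS were treated with 100 nM drug or vehicle for 24 h. Cells were washed in cold PBS and stained with annexin V-fluorescein plus propidium iodide in binding buffer (140 mM NaCl, 10 mM HEPES pH 7.4, 2.5 mM CaCl2). The percent annexin V-positive cells was read by flow cytometry.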

HL60/MX2 [2] = assay: Induction of apoptosis in topoisomerase 2 deficient HL60/MX2 cells assessed as annexin V positive cells; assay type: functional, Homo sapiens; summary of the method: as §2
HCT-116 [3] = assay: Induction of apoptosis in human HCT116 cells at 50 nM for 3 hrs by annexin V staining assay; assay type: functional
Summary of the method: (§3)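 HCT-116 cells in McCoy's medium/10% FBS were exposed to drug at a series of concentrations, or to vehicle, for 3 h. At 48 h post-treatment they were trypsinized and washed in cold PBS. They were then stained with annexin V-fluorescein and propidium iodide in HEPES pH 7.4/CaCl2 binding buffer, and the percent apoptotic cells was measured by flow cytometry.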

SF-268 = assay: Growth inhibition of human SF268 cells after 48 hrs by MTT assay; assay type: functional, cell-based; conditions: SF-268, 48 h
HCT-116 [4] = assay: Induction of apoptosis in human HCT116 cells at 200 nM for 3 hrs by annexin V staining assay; assay type: functional; summary of the method: as §3
RXF 393 = assay: Growth inhibition of human RXF393 cells after 48 hrs by MTT assay; assay type: functional, cell-based; conditions: RXF 393, 48 h
A-375 = assay: Growth inhibition of human A375 cells after 3 hrs by MTT assay; assay type: functional, cell-based; conditions: A-375, 3 h; summary of the method: as §1
Homo sapiens [5] = organism: Homo sapiens; assay: Inhibition of topoisomerase 2 at 50 nM by decatenation assay
Summary of the method: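 Human recombinant topoisomerase II (one unit) was incubated with 143 ng catenated kinetoplast DNA, with or without drug, for 30 min at 37 °C. The buffer held 120 mM KCl, 50 mM Tris-HCl, 10 mM MgCl2, 0.5 mM DTT, 0.5 mM ATP and 30 μg/mL BSA. Reactions were stopped with sarkosyl/glycerol dye, and decatenation was resolved by agarose gel electrophoresis.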

[6] = Growth inhibition of human MCF7/ADR cells after 48 hrs by crystal violet assay; assay type: functional, cell-based; conditions: NCI/ADR-RES
PC-3 = assay: Growth inhibition of human PC3 cells after 3 hrs by MTT assay; assay type: functional, cell-based; conditions: PC-3, 3 h; summary of the method: as §1
MIA PaCa-2 = assay: Growth inhibition of human MiaPaCa2 cells after 3 hrs by MTT assay; assay type: functional, cell-based; conditions: MIA PaCa-2, 3 h; summary of the method: as §1
UACC-257 = assay: Growth inhibition of human UACC257 cells after 48 hrs by MTT assay; assay type: functional, cell-based; conditions: UACC-257, 48 h
HL60/MX2 [7] = assay: Effect on G2/M arrest in topoisomerase 2 deficient human HL60/MX2 cells at 100 nM after 24 hrs; assay type: functional, cell-based
Summary of the method: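 HL-60/MX2 cells in RPMI 1640/10% FBS were treated with 100 nM drug or vehicle for 24 h, then centrifuged and washed in cold PBS. They were fixed in 50% ethanol, treated with RNase A and stained with propidium iodide (50 μg/mL final). Cell cycle distribution was read by flow cytometry.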

MDA-MB-435 = assay: Growth inhibition of human MDA-MB-435 cells after 3 hrs by MTT assay; assay type: functional, cell-based; conditions: MDA-MB-435, 3 h; summary of the method: as §1
BXPC-3 = assay: Growth inhibition of human BxPc3 cells after 3 hrs by MTT assay; assay type: functional, cell-based; conditions: BXPC-3, 3 h; summary of the method: as §1
HCT-116 [8] = assay: Induction of apoptosis in human HCT116 cells at 400 nM for 3 hrs relative to control cells by annexin V staining assay; assay type: functional, cell-based; summary of the method: as §3
[9] = Growth inhibition of human IGROVI cells after 48 hrs by MTT assay; assay type: functional, cell-based
DU-145 = assay: Growth inhibition of human DU145 cells after 48 hrs by MTT assay; assay type: functional, cell-based; conditions: DU-145, 48 h
[10] = Growth inhibition of human HL60(TB) cells after 48 hrs by crystal violet assay; assay type: functional, HL-60(TB); conditions: HL-60, 48 h
Homo sapiens [11] = organism: Homo sapiens; assay: Inhibition of topoisomerase 2 at 500 nM by decatenation assay
Summary of the method: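 Kinetoplast DNA decatenation: 143 ng catenated kDNA with one unit human recombinant topoisomerase II, ± drug at 500 nM. Buffer: 120 mM KCl, 50 mM Tris-HCl, 10 mM MgCl2, 0.5 mM DTT, 0.5 mM ATP, 30 μg/mL BSA. Incubated 30 min at 37 °C. Stopped with sarkosyl/glycerol loading dye, then resolved by agarose gel electrophoresis.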

HCT-116 [12] = assay: Cell cycle arrest in human HCT116 cells by accumulation at G2/M phase at 400 nM for 3 hrs by flow cytometry; assay type: functional, cell-based
Summary of the method: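 HCT-116 cells in McCoy's medium with 10% FBS, exposed 3 h at 400 nM or vehicle, then grown on and analysed 24 h post-treatment. Cells trypsinized, washed in cold PBS/2 mM EDTA, fixed in 50% ethanol, RNase A treated, stained with propidium iodide (50 μg/mL final). DNA content by FACScan flow cytometry.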

NCI-H460 = assay: Growth inhibition of human NCIH460 cells after 48 hrs by MTT assay; assay type: functional, cell-based; conditions: NCI-H460, 48 h
HL-60 [13] = assay: Effect on G2/M arrest in human HL60 cells at 100 nM after 24 hrs; assay type: functional, cell-based
Summary of the method: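 HL-60 cells kept in RPMI 1640 with 10% FBS, 2 mM L-glutamine, 10 mM HEPES. Exposed continuously for 24 h at 100 nM or vehicle. Cells centrifuged, washed in cold PBS/2 mM EDTA, fixed in 50% ethanol, RNase A treated, stained with propidium iodide (50 μg/mL final). Cell cycle distribution read by flow cytometry.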

HCT-116 [14] = assay: Growth inhibition of human HCT116 cells after 48 hrs by MTT assay; assay type: functional, cell-based; conditions: HCT-116, 48 h

Row | SMILES | pIC50 (SHP77) | Activity (HL-60 [1]) | Activity (HL60/MX2 [2]) | pIC50 (SF-268) | pIC50 (RXF 393) | pIC50 (A-375) | pIC50 [6] | pIC50 (PC-3) | pIC50 (MIA PaCa-2) | pIC50 (UACC-257) | pIC50 (MDA-MB-435) | pIC50 [9] | pIC50 (DU-145) | pIC50 [10] | further results
1 | COc1cccc2c1C(=O)c1c(O)c3c(c(O)c1C2=O)C[C@@](O)(C(=O)CO)C[C@@H]3O[C@H]1C[C@@H]2NCO[C@@H]2[C@H](C)O1 [DOXAZOLIDINE] | 8.70 | 77% | 75% | 8.58 | > 9.01 | 9.00 | > 7.73 | 8.00 | 8.50 | > 8.82 | 8.00 | > 8.86 | 8.50 | 9.48 | Activity (HCT-116 [3]): 20%; Activity (HCT-116 [4]): 60%; Activity (Homo sapiens [5]): Active; Activity (HL60/MX2 [7]): Active; pIC50 (BXPC-3): 8.00; Activity (HCT-116 [8]): Dose-dependent effect
2 | COc1cccc2c1C(=O)c1c(O)c3c(c(O)c1C2=O)C[C@@](O)(C(=O)CO)C[C@@H]3O[C@H]1C[C@H](N)[C@H](O)[C@H](C)O1 [DOXORUBICIN] | < 6.00 | 29% | 5% | 7.04 | 6.75 | 6.70 | 4.88 | 6.50 | 6.50 | 6.68 | 6.80 | 6.96 | 6.96 | 7.23 | Activity (Homo sapiens [11]): Active; Activity (HCT-116 [12]): Active; pIC50 (NCI-H460): 8.22; Activity (HL-60 [13]): inactive; pIC50 (HCT-116 [14]): 7.15
